# Experimental data collected from several papers.
# Compare with care: the assays were run in different laboratories.
# Target: Glycogen synthase kinase-3 beta (GSK3B, Homo sapiens, UniProt P49841)
# Technique: competition with immobilised ligand
test,conditions,remaining binding,Compound
binding,1 µM,0.2%,O=C(NCC1CCOCC1)c1n[nH]cc1NC(=O)c1c(F)cccc1F
binding,1 µM,75%,F[C@@H]1CCN(c2nccc(-c3cnn4ncccc34)n2)C1
binding,1 µM,60%,O=C(c1ccc(Nc2ncc(Cl)c(-c3ccc(Cl)s3)n2)cc1)N1CCC(N2CCCC2)CC1
cell-free assay,5 µM,78%,FC(F)(F)Oc1cccc(-c2cnc3ccc(-c4ccncc4)nn23)c1
binding,1 µM,95%,O=C(NCCCN1CCOCC1)c1ccc(Nc2ncc(Cl)c(-c3ccc(Cl)s3)n2)cc1
binding,1 µM,98%,Nc1ncc2c(n1)-c1c([nH]c3ccc(C#CC4CC4)cc13)CCCC2
binding,1 µM,37%,O=C(c1ccc(Nc2ncc(Cl)c(-c3cc4ccccc4s3)n2)cc1)N1CCC(N2CCCC2)CC1
cell-free assay,0.1 µM,100%,CC(C)CC(=O)N1CCc2nc(-c3ccc(Br)cc3)nc(N(C)Cc3ccccc3)c2C1
binding,1 µM,77%,c1cnn2ncc(-c3ccnc(N4CCC45COC5)n3)c2c1
cell-free assay,1 µM,100%,Cc1nc(Cc2cccc(C(F)(F)F)c2)sc1-c1ccc(C(N)=O)nc1
binding,10 µM,89%,c1cncc(-c2cccc(Nc3nccc(NC4CCCCC4)n3)c2)c1
cell-free assay,1 µM,96%,N#Cc1ccc(Nc2ccc3[nH]c(=O)[nH]c3c2)c(Cl)c1
cell-free assay,10 µM,81%,CC(C)(C)c1ccc(-c2nc(CBr)nn2-c2cccc(O)c2)cc1
cell-free assay,1 µM,85%,COc1cc(-c2cn(C3CCc4ccccc4N(CC(F)(F)F)C3=O)nn2)ccc1-n1ccc(C)n1 (stereo not shown)
binding,1 µM,97%,COc1cnc(Nc2cccc(S(N)(=O)=O)c2)nc1N1CCN(c2ccccc2)CC1
cell-free assay,0.1 µM,100%,C[C@H](c1ccnc(Nc2nc3ccc(-c4cc(N(C)C)ncn4)cc3[nH]2)c1)N1CCN(C(=O)CC(F)(F)F)CC1
binding,50 nM,76%,C[C@@H]1CN(c2ccc3ncc(-c4ccc5[nH]nc(C6CC6)c5c4)n3n2)C[C@H](C)O1
cell-free assay,1 µM,93%,CN([C@@H]1CCc2c(CC(=O)O)c3ccccc3n2C1)S(=O)(=O)c1ccc(F)cc1
cell-free assay,10 µM,35%,COC(=O)Nc1nc2ccc(C(=O)c3ccccc3)cc2[nH]1
